Results taken from ChEMBL document CHEMBL4689842, “EUbOPEN Chemogenomics Library wave 1” (2021).

Test system: Fibroblast
Experiment: Multiplex assay against human fibroblast
Assay type: toxicity, cell-based
How it was run: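 With compound added, live cells were imaged on a CQ1 microscope at 37°C and 5% CO2; staining with Hoechst33342, BioTracker Green Microtubule Cytoskeleton Dye, MitoTracker Red and Annexin V Alexa Fluor 680 had been done at seeding. The CellPathfinder machine-learning gating scheme split cells into Hoechst high-intensity objects or normal cells, normal cells into healthy, pyknosed or fragmented nuclei, and pyknosed cells into mitotic or apoptotic. The tubulin, mitochondrial-mass and membrane-permeability phenotypes are per cents of healthy-nucleus cells.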

[1] = 12 h, 1 µM, compound concentration 1 uM, replicate 1
[2] = 12 h, 1 µM, compound concentration 1 uM, replicate 2
[3] = 12 h, 10 µM, compound concentration 10 uM, replicate 1
[4] = 12 h, 10 µM, compound concentration 10 uM, replicate 2
[5] = 24 h, 1 µM, compound concentration 1 uM, replicate 1
[6] = 24 h, 1 µM, compound concentration 1 uM, replicate 2
[7] = 24 h, 10 µM, compound concentration 10 uM, replicate 1
[8] = 24 h, 10 µM, compound concentration 10 uM, replicate 2
[9] = 48 h, 1 µM, compound concentration 1 uM, replicate 1
[10] = 48 h, 1 µM, compound concentration 1 uM, replicate 2
[11] = 48 h, 10 µM, compound concentration 10 uM, replicate 1
[12] = 48 h, 10 µM, compound concentration 10 uM, replicate 2

## N#Cc1cccc(C(=O)Nc2cc(-c3ccccc3)nn2-c2ccccc2)c1
[1]
  Population Apoptotic (%): 66%
  Population Fragmented Nuclei (%): 21%
  Population Healthy Nuclei (%): 48%
  Population Hoechst High Intensity Objects (%): 11%
  Population Membrane Permeable-Phenotype (%): 22%
  Population Mitochondria Different-Phenotype (%): 6%
  Population Mitotic Cells (%): 34%
  Population Normal (%): 88%
  Population Pyknosed Nuclei (%): 30%
  Population Tubulin-Different-Phenotype (%): 48%
  Total Cell Count: 186
[2]
  Population Apoptotic (%): 16%
  Population Fragmented Nuclei (%): 5%
  Population Healthy Nuclei (%): 84%
  Population Hoechst High Intensity Objects (%): 3%
  Population Membrane Permeable-Phenotype (%): 6%
  Population Mitochondria Different-Phenotype (%): 8%
  Population Mitotic Cells (%): 83%
  Population Normal (%): 96%
  Population Pyknosed Nuclei (%): 10%
  Population Tubulin-Different-Phenotype (%): 16%
  Total Cell Count: 59
[3]
  Population Apoptotic (%): 50%
  Population Fragmented Nuclei (%): 15%
  Population Healthy Nuclei (%): 42%
  Population Hoechst High Intensity Objects (%): 8%
  Population Membrane Permeable-Phenotype (%): 23%
  Population Mitochondria Different-Phenotype (%): 15%
  Population Mitotic Cells (%): 50%
  Population Normal (%): 91%
  Population Pyknosed Nuclei (%): 42%
  Population Tubulin-Different-Phenotype (%): 82%
  Total Cell Count: 134
[4]
  Population Apoptotic (%): 45%
  Population Fragmented Nuclei (%): 9%
  Population Healthy Nuclei (%): 60%
  Population Hoechst High Intensity Objects (%): 9%
  Population Membrane Permeable-Phenotype (%): 15%
  Population Mitochondria Different-Phenotype (%): 84%
  Population Mitotic Cells (%): 55%
  Population Normal (%): 90%
  Population Pyknosed Nuclei (%): 30%
  Population Tubulin-Different-Phenotype (%): 97%
  Total Cell Count: 72
[5]
  Population Apoptotic (%): 47%
  Population Fragmented Nuclei (%): 17%
  Population Healthy Nuclei (%): 49%
  Population Hoechst High Intensity Objects (%): 8%
  Population Membrane Permeable-Phenotype (%): 34%
  Population Mitochondria Different-Phenotype (%): 6%
  Population Mitotic Cells (%): 52%
  Population Normal (%): 91%
  Population Pyknosed Nuclei (%): 33%
  Population Tubulin-Different-Phenotype (%): 69%
  Total Cell Count: 180
[6]
  Population Apoptotic (%): 14%
  Population Fragmented Nuclei (%): 3%
  Population Healthy Nuclei (%): 86%
  Population Hoechst High Intensity Objects (%): 4%
  Population Membrane Permeable-Phenotype (%): 1%
  Population Mitochondria Different-Phenotype (%): 8%
  Population Mitotic Cells (%): 85%
  Population Normal (%): 95%
  Population Pyknosed Nuclei (%): 10%
  Population Tubulin-Different-Phenotype (%): 7%
  Total Cell Count: 68
[7]
  Population Apoptotic (%): 45%
  Population Fragmented Nuclei (%): 20%
  Population Healthy Nuclei (%): 39%
  Population Hoechst High Intensity Objects (%): 6%
  Population Membrane Permeable-Phenotype (%): 36%
  Population Mitochondria Different-Phenotype (%): 4%
  Population Mitotic Cells (%): 54%
  Population Normal (%): 93%
  Population Pyknosed Nuclei (%): 39%
  Population Tubulin-Different-Phenotype (%): 93%
  Total Cell Count: 119
[8]
  Population Apoptotic (%): 42%
  Population Fragmented Nuclei (%): 9%
  Population Healthy Nuclei (%): 67%
  Population Membrane Permeable-Phenotype (%): 30%
  Population Mitochondria Different-Phenotype (%): 71%
  Population Mitotic Cells (%): 57%
  Population Pyknosed Nuclei (%): 22%
  Population Tubulin-Different-Phenotype (%): 95%
  Total Cell Count: 66
[9]
  Population Apoptotic (%): 57%
  Population Fragmented Nuclei (%): 31%
  Population Healthy Nuclei (%): 44%
  Population Hoechst High Intensity Objects (%): 12%
  Population Membrane Permeable-Phenotype (%): 26%
  Population Mitochondria Different-Phenotype (%): 3%
  Population Mitotic Cells (%): 42%
  Population Normal (%): 87%
  Population Pyknosed Nuclei (%): 24%
  Population Tubulin-Different-Phenotype (%): 50%
  Total Cell Count: 166
[10]
  Population Apoptotic (%): 0%
  Population Fragmented Nuclei (%): 28%
  Population Healthy Nuclei (%): 69%
  Population Hoechst High Intensity Objects (%): 8%
  Population Membrane Permeable-Phenotype (%): 12%
  Population Mitochondria Different-Phenotype (%): 5%
  Population Mitotic Cells (%): 100%
  Population Normal (%): 91%
  Population Pyknosed Nuclei (%): 1%
  Population Tubulin-Different-Phenotype (%): 57%
  Total Cell Count: 112
[11]
  Population Apoptotic (%): 41%
  Population Fragmented Nuclei (%): 30%
  Population Healthy Nuclei (%): 40%
  Population Hoechst High Intensity Objects (%): 12%
  Population Membrane Permeable-Phenotype (%): 28%
  Population Mitochondria Different-Phenotype (%): 4%
  Population Mitotic Cells (%): 58%
  Population Normal (%): 87%
  Population Pyknosed Nuclei (%): 28%
  Population Tubulin-Different-Phenotype (%): 95%
  Total Cell Count: 126
[12]
  Population Apoptotic (%): 23%
  Population Fragmented Nuclei (%): 45%
  Population Healthy Nuclei (%): 45%
  Population Hoechst High Intensity Objects (%): 34%
  Population Membrane Permeable-Phenotype (%): 25%
  Population Mitochondria Different-Phenotype (%): 1%
  Population Mitotic Cells (%): 76%
  Population Normal (%): 65%
  Population Pyknosed Nuclei (%): 9%
  Total Cell Count: 214
